# High-throughput results as filed in PubChem.
# APJ antag – APJ receptor antagonism; P35414; CHO-K1 APJ beta-arrestin complementation, luminescence; inhibition, % at 20 µM; 330,000 tested, 0.32% active; AID 2521;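 active means inhibition above about 40% at 20 µM, limit read from the data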;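 further: cells challenged with 10 nM apelin-13 agonist together with compound; plate controls were apelin-13 plus DMSO wells for no effect and DMSO wells lacking apelin-13 for full effect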
# EBI2 antag – EBI2 (human) antagonism; P32249; EBI2 beta-arrestin recruitment, luminescence, 7a,25-OHC stimulated; inhibition, % at 5 µM; 360,000 tested, 0.81% active; in the data active means inhibition above about 38%;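 further: enzyme fragment complementation signal reports receptor beta-arrestin coupling in cells; 0% = agonist plus DMSO wells and 100% = wells without agonist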
# Target sequence (P32249 whole entry, looked up, the tested form may be a part): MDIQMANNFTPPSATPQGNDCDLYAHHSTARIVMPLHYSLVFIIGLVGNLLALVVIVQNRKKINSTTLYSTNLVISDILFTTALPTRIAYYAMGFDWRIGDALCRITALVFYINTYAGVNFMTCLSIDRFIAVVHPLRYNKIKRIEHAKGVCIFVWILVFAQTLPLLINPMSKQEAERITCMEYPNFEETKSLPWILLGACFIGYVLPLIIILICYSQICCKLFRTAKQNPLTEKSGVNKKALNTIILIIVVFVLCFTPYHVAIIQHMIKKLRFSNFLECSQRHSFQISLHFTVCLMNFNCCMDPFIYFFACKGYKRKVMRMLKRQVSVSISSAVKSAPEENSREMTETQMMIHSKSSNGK
# APJ ag – APJ receptor agonism; P35414; CHO-K1 APJ PathHunter beta-arrestin, luminescence; 0% DMSO wells, 100% apelin; activation, % at 20 µM; 330,000 tested, 0.11% active; AID 2520;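 active means activation more than six SD over the plate average, tested at 20 µM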;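 further: 0% = DMSO alone and 100% = apelin-13 at 10 nM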
#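 Assay system – PathHunter CHO-K1 APJ (AGTRL-1) beta-arrestin reporter cells · Compound – one dose, 20 µM compound, 1% DMSO · Timing – compound 90 min 25 °C, reagent 1 h · Measured by – luminescence from split beta-galactosidase complementation, Galacton Star/Emerald II substrate · Measure – beta-arrestin recruitment to APJ as agonist activity, luminescent signal · Benchmarks – DMSO vs Apelin-13 10 nM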
# CCR6 antagonist – blocks CCL20-driven beta-arrestin recruitment at human CCR6; P51684; CHO-K1 CCR6 PathHunter beta-arrestin, luminescence, CCL20-stimulated; inhibition, % at 20 µM; 340,000 tested, 0.49% active;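 active means compounds whose inhibition of the agonist-driven luminescence signal at 20 µM reaches about 50%, limit read from the data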;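 further: cells stimulated with CCL20 at 14 nM final; plate controls were DMSO with CCL20 for no effect and DMSO without agonist for full effect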
# CXCR6 block – CXCR6 (human) receptor inhibition; O00574; 360,000 tested, 0.36% active; CHO-K1 PathHunter CXCR6 beta-arrestin, luminescence; AID 602244; inhibition, % at 20 µM; in the data active means inhibition above about 34%, passing the limit was not always enough;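 further: antagonist mode with CXCL16 agonist at 10 nM final; 0% = 10 nM CXCL16 with DMSO and 100% = unstimulated wells without agonist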
# The depositor's hits bear a star; x = no result shown. Only some compounds are listed: those with a hit (about 1.5% of all), similar ones and a draw of the others.
SMILES,APJ antag,EBI2 antag,APJ ag,CCR6 antagonist,CXCR6 block
N#Cc1cc2c(nc1SCC(=O)Nc1sc3c(c1C#N)CCC3)CCC2,16,15,-4,26,2
COc1cc(OC)cc(C(=O)c2c(C)c(C#N)c3ccccn23)c1,-14,-10,-3,12,7
O=C(CSc1nc(-c2ccco2)cc(C(F)(F)F)n1)NCCCn1ccnc1,-6,-4,-2,-5,48*
CCOc1ccccc1C=C1SC(=S)NC1=O,x,-7,x,22,2
COc1ccc(C(=O)CC(=O)C(=O)Nc2ccc(Cl)cc2)cc1,x,-12,x,53*,18
O=C(O)CN1C(=O)C=CC1=O,x,5,x,x,-16
COC(=O)c1cc(=O)n(Cc2cccs2)c(=Nc2ccccc2)s1,2,25,-5,16,6
CC(C)c1nc(C#N)c(NCCCn2ccnc2)o1,2,-8,-1,12,1
O=C(N/N=C1\C/C(=N\NC(=O)c2ccncc2)c2ccccc21)c1ccncc1,-18,-3,5,56*,30
Cc1ccc(N/C(N)=N/c2nc(C)cc(N3CCCCC3)n2)c(C)c1,-23,-17,28*,3,2
CC(O)CC(C)O (stereo unspecified),-4,6,-1,2,5
O=c1ccc(N=Nc2ccccc2)ccc1O,x,-5,x,66*,29
CCN(CC(=O)Nc1cccc(S(=O)(=O)N(C)c2ccccc2)c1)Cc1cccs1,-21,-1,-2,16,-10
C/C(=C1/C(=O)N(c2ccc([N+](=O)[O-])cc2)N=C1c1ccccc1)N(C)C,49*,x,-7,x,x
Cc1ccc(NC(=S)Nc2ccc3cn[nH]c3c2)cc1C,-8,-13,-2,2,8
Cc1ccc(N(CC(=O)NC(C)(C)C)C(=O)CCC(=O)Nc2ccccn2)cc1,x,9,x,x,-10
Oc1[nH]c2ccc(Br)cc2c1N=NC(=S)N1CCOCC1,10,42*,-10,30,8
COC(=O)C1=C(C)N(Cc2ccc(C)cc2)C(=O)/C1=C\c1ccc(O)c(OC)c1,14,7,-1,34,36*
O=C(N/N=C/c1cc([N+](=O)[O-])ccc1O)c1cccc2ccccc12,-2,7,-11,x,11
CN1C(=O)[C@@](O)(CC(=O)c2ccccc2)c2cc(Br)ccc21,x,2,x,x,x
O=C(c1cccs1)N1C[C@H](O)[C@@H](n2cc(C3CC3)nn2)C[C@@H]1c1ccccc1,x,-7,x,x,-2
N#C/C(=C\c1ccc(O)c(O)c1)S(=O)(=O)c1ccccc1,19,8,-7,53*,23
COc1ccc(N2C(=O)CC(Sc3nnc(-c4ccccc4)o3)C2=O)cc1 (stereo unspecified),4,6,1,x,30
Cc1cccnc1NC(=S)NC(=O)c1oc2ccccc2c1C,23,-5,-3,31,4
N#C/C(=C\c1ccc(-c2cccc([N+](=O)[O-])c2)o1)C(=O)Nc1nc(-c2cccs2)cs1,30,4,-7,84*,30
SMILES,APJ antag,EBI2 antag,APJ ag,CCR6 antagonist,CXCR6 block
O=[N+]([O-])c1ccc(S(=O)Cc2ccccc2)c([N+](=O)[O-])c1 (stereo unspecified),x,7,x,102*,92*
CCOc1ccc2c(c1)C(=NNC(=O)c1ccncc1)c1cc(OCC)ccc1-2,57*,8,-12,40,34
CC(=O)Nc1cccc(C(=O)/C=C/c2ccc(N(C)C)cc2)c1,-15,43*,2,5,-9
Oc1c(Br)cc(Br)cc1C=Nc1ccc2[nH]ncc2c1,-103,3,14*,9,10
Cc1nn(Cc2ccc(F)cc2)c(C)c1NC(=O)c1cnn2c1NC(c1cccs1)CC2C(F)(F)F (stereo unspecified),-17,37*,1,-2,7
O=C(Nc1cc([N+](=O)[O-])ccc1N1CCOCC1)c1ccco1,3,6,-2,7,7
N#Cc1c(Nc2ccccc2)c(/C=N/NCCO)c[nH]c1=O,5,-1,-3,0,-9
NS(=O)(=O)c1ccc(NCc2cc(Cl)ccc2OCc2ccccc2F)cc1,-5,17,-3,54*,-12
CCOC(=O)Cn1c(=NC(=O)c2ccc([N+](=O)[O-])s2)sc2ccccc21,-64,7,2,54*,8
CN1C2C=C(N(CCc3c[nH]c4ccccc34)C(=O)c3ccc(Cl)cc3)CC1CC2 (stereo unspecified),5,61*,0,24,4
C[C@H]1COc2cc(N3CCC[C@@H]3CO)ccc2S(=O)(=O)N1,x,-12,x,x,-4
CC1=C(C)/C(=N\OS(=O)(=O)c2ccc(C)cc2)C=CC1=O,x,7,x,76*,55*
CCN(CC(=O)NCc1ccc(F)cc1)C(=O)Cc1ccc(OC)cc1,-5,3,-2,-5,-2
C=CCNc1nc(NCc2cccc(OC)c2)c2sc(-c3ccccc3)cc2n1,x,57*,x,x,18
O=C(C[C@H]1CC[C@H]2[C@@H](COC[C@@H](O)CN2Cc2cc(F)ccc2F)O1)NCc1ccc(Cl)cc1,x,-6,x,x,x
CCOc1ccc(N=C/C=C/c2ccccc2)c(O)c1,-12,-9,6,52*,-5
CC(=O)c1nn(-c2ccccc2)cc1C(=O)c1ccc(C)cc1,-13,56*,-1,14,-4
O=C(NC1CCCCC1)c1ccc2[nH]c(=O)c(=O)[nH]c2c1,-7,5,1,13,-7
COC(=O)/C=C/c1cccc([C@H]2[C@@H]3C=CC[C@@H](C)[C@@H]3C(=O)N2Cc2ccccc2)c1,x,7,x,19,17
C=C1C(=O)O[C@H]2C[C@H]1[C@@H](OC(C)=O)C/C(C)=C/CC/C(C)=C\CC[C@]2(C)O,x,52*,x,3,0
CN1CCN(C(=O)c2cc(=O)c3cc(Cl)ccc3o2)CC1,9,38,-3,2,5
N#C/C(=C\c1cccc([N+](=O)[O-])c1)C(=O)NCc1ccc(Cl)cc1,x,17,x,x,65*
C=C(CN(C)C)C(=O)c1ccc(OC2OC(COC(C)=O)C(OC(C)=O)C(OC(C)=O)C2OC(C)=O)cc1 (stereo unspecified),x,72*,x,100*,90*
COc1ccccc1/C=C/c1ccc2cccc(O)c2n1,39,9,-8,63*,34
COc1ccc(Oc2ccc(/C=C/C(=O)c3ccc(O)cc3)cc2[N+](=O)[O-])cc1,18,79*,-4,43,5
Cc1[nH]n(-c2ccccc2)c(=O)c1N=Nc1c(O)cc(S(=O)(=O)N(C)C)c2ccccc12,30,-38,-10,68*,24
Cc1ccc2c(c1)c(C1=c3ccccc3=NC1=O)c(O)n2C,26,6,1,51*,26
Cc1cc(=O)[nH]c(N=N/C(=N/Nc2ccccc2C)c2ccccc2)n1,12,-11,-7,21,3
Cc1ncc(CN2CCC(CO)(CCc3ccccc3)CC2)s1,-12,-3,-2,8,-2
CCOC(=O)c1c(NC(=O)C(NCCN(C)C)c2ccccc2)sc2c1CCCC2 (stereo unspecified),35,-26,-7,54*,31
